Published values gathered from unrelated publications.
Compare with care: the assays were run in different laboratories. ≈ marks a conversion by molar mass, not a printed value.
Organism: Mycobacterium tuberculosis variant bovis BCG
Read-out: microbial growth

| SMILES | strain | time | endpoint | value |
| --- | --- | --- | --- | --- |
| CCCCCCn1c2c([n+](C3CCC4(CCCCC4)CC3)c1C)C(=O)c1ccccc1C2=O | BCG | 5 days | MIC50 | 0.08 µM |
| COc1ccc(C=CC(=O)c2ccc(Cl)cc2)cc1OC | BCG | 7 days | MIC | 200 µg/mL |
| C=CC(c1ccc(-c2ccc(O)c(Cl)c2)cc1)n1ccnc1 (stereo not drawn) | BCG | – | MIC50 | 49.9 µM (≈ 15.5 µg/mL) |
| COc1ccc(C=CC(=O)c2ccccc2C)cc1OC | BCG | 7 days | MIC | 50 µg/mL |
| C=CC(c1ccc(-c2ccc3[nH]ccc3c2)cc1)n1ccnc1 (stereo not drawn) | BCG | – | MIC50 | 41 µM (≈ 12.3 µg/mL) |
| Nc1nccnc1C(=O)O | ATCC35734 BCG | 5 days | IC50 | 800 µM |
| c1ccc(COc2ccc(CNCc3ccncc3)cc2)cc1 | ATCC35734 BCG | – | MIC | > 62.5 µM |
| C=CC(c1ccc(-c2ccc(C#N)cc2)cc1)n1ccnc1 (stereo not drawn) | BCG | – | MIC50 | 9.2 µM (≈ 2.63 µg/mL) |
| Fc1ccc(COc2cccc(CNCc3cccnc3)c2)cc1 | ATCC35734 BCG | – | MIC | > 62.5 µM |
| COc1ccc(C=CC(=O)c2ccc(Br)cc2)cc1OC | BCG | 7 days | MIC | 12.5 µg/mL |
| Fc1ccc(COc2cccc(CNCc3ccncc3)c2)cc1 | ATCC35734 BCG | – | MIC | > 62.5 µM |
| COc1ccc(C=CC(=O)c2cccc([N+](=O)[O-])c2)cc1OC | BCG | 7 days | MIC | 100 µg/mL |
| NNC(=O)c1ccncc1 | ATCC35734 BCG | – | MIC | ≤ 0.25 µM |
| COc1ccc(C=CC(=O)c2ccc(F)cc2)cc1OC | BCG | 7 days | MIC | 25 µg/mL |
| C=CC(c1ccc(-c2ccc(OC)c(C)c2)cc1)n1ccnc1 (stereo not drawn) | BCG | – | MIC50 | 17.3 µM (≈ 5.27 µg/mL) |
